According to ChEMBL document CHEMBL1124636, “3,4-Dihydro-2H-1-benzopyran-2-carboxylic acids and related compounds as leukotriene antagonists” (J Med Chem, 1989):
Each block holds one compound with its values, some of them ahead of it.

Key:
[1] = biological target: T1, Cysteinyl leukotriene receptor 1 (Cavia porcellus) (UniProt Q2NNR5); test: (§1) Inhibition of leukotriene D4 induced bronchoconstriction in anesthetized guinea pigs after intravenous administration at a dose of 1 mg/kg; format: organism-based; design: dose 1 mg/kg
T1 sequence (whole entry): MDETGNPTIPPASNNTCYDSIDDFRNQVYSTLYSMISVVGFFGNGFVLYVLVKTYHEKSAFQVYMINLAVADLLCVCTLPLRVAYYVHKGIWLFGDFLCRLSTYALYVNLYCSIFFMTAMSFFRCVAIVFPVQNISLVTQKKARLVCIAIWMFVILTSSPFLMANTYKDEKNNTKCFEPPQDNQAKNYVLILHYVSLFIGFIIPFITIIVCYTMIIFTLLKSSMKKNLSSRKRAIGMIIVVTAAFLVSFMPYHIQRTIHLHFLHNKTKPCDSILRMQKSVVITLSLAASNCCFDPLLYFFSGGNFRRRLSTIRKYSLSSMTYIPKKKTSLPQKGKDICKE

[2] = biological target: T1, Cysteinyl leukotriene receptor 1 (Cavia porcellus); test: Inhibitory activity of compound to block binding of radiolabeled leukotriene D4 to receptor sites in homogenized guinea pig lung at 10 uM
How it was run: (§2)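 Lung from male Hartley guinea pigs (400–500 g), homogenized in sucrose/Tris pH 7.5 with protease inhibitors; 30000g membrane pellet in 10 mM PIPES pH 7.5, 50 mM NaCl. Binding: Tyrode, 0.1% BSA, 1 mM glycine, 1 mM cysteine, 3.5 nM [3H]LTD4, 100–200 µg protein, 20 °C, 30 min; glass-fiber filtration. Nonspecific with 10^-6 M LTD4. Triplicate screen at 10 µM; IC50 by linear regression.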

[3] = test system: Cysteinyl leukotriene receptor (Cavia porcellus); test: Inhibitory activity to block binding of [3H]leukotriene D4 to LTD4 receptor sites in homogenized guinea pig lung at 10 uM
Cavia porcellus [4] = test: as §1; format: functional
Cavia porcellus [5] = species: Cavia porcellus; test: In vitro activity to inhibit SRS-A induced contraction of guinea pig ileum
[6] = biological target: T2, Cysteinyl leukotriene receptor 1 (Cavia porcellus, UniProt Q2NNR5); test: In vitro activity to inhibit binding of [3H]- leukotriene D4 to receptor sites in guinea pig lung membrane; format: cell membranes; how it was run: as §2
T2 sequence (Q2NNR5 whole entry): T1 sequence (whole entry)

Cavia porcellus [7] = test: In vivo guinea pig bronchoconstriction against leukotriene D4 when administered a compound dose (mg/kg) intravenously; format: functional; conditions: Lung, iv, read-out: ID50 (the source's name)
How it was run: (§3)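 Male Hartley guinea pigs, 400–600 g, urethane 2 g/kg ip, jugular cannula, propranolol 0.1 mg/kg iv 5 min before challenge, succinylcholine 1.2 mg/kg iv, ventilated. Vehicle or drug iv 30 s before LTD4 25 µg/kg iv; tracheal pressure change.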

Cavia porcellus [8] = test: In vivo guinea pig bronchoconstriction against leukotriene C4 when administered a compound dose (mg/kg) intravenously; format: functional; conditions: Lung, iv, read-out: ID50 (the source's name)
Cavia porcellus [9] = species: Cavia porcellus; test: In vitro activity to inhibit leukotriene D4 induced contraction of guinea pig trachea; format: functional; conditions: read-out: pA2 (converted)
How it was run: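 Guinea pig tracheal smooth muscle contracted by LTD4; pA2 and Schild slope reported.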

[10] = test system: Cysteinyl leukotriene receptor (Cavia porcellus); test: Inhibitory activity of compound to block binding of radiolabeled leukotriene D4 to receptor sites in homogenized guinea pig lung at 10 uM
[11] = biological target: T1, Cysteinyl leukotriene receptor 1 (Cavia porcellus); test: Inhibition of leukotriene D4 induced bronchoconstriction in anesthetized guinea pigs after intravenous administration at a dose of 10 mg/kg; format: functional, organism-based; design: dose 10 mg/kg; how it was run: as §3
[12] = test system: Cysteinyl leukotriene receptor 1 (Cavia porcellus); test: Inhibitory activity of compound to block binding of radiolabeled Cysteinyl leukotriene D4 receptor sites in homogenized guinea pig lung at 10 uM
Cavia porcellus [13] = test: Inhibition of leukotriene D4 induced bronchoconstriction in anesthetized guinea pigs after aerosol administration as 1% solution; format: functional
How it was run: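 Guinea pigs given propranolol 0.1 mg/kg iv 5 min before 5-min ultrasonic nebulizer exposure to aqueous, NaOH-neutralized drug (% w/v) or distilled water, breathing spontaneously. LTD4 50 µg/kg iv 30 s after exposure; tracheal pressure change.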

SMILES: CCCc1c(OCCCCCOc2cc3c(cc2C(C)=O)CCC(C(=O)O)O3)ccc(C=O)c1O (centres undefined)
inhibition [1]: 0%
inhibition [2]: 0%

SMILES: CCCc1c(O)c(C(C)=O)cc(O)c1OCCCCCOc1cc2c(cc1C(C)=O)CCC(C(=O)O)O2 (centres undefined)
Inhibition [10]: 0%
inhibition [11]: 0%

Further lines, with some results ahead:

inhibition [3]: 60%
SMILES: CCCc1c(OCCCCCOc2cc3c(cc2C(C)=O)CCC(c2nnn[nH]2)O3)ccc(C(C)=O)c1O (centres undefined)
inhibition in vivo at 1 mg/kg (Cavia porcellus [4]): 0%

IC50 (Cavia porcellus [5]): 60 nM
IC50 [6]: 5000 nM
SMILES: CCCc1c(OCCCCCOc2cc3c(cc2C(C)=O)CC[C@@H](C(=O)O)O3)ccc(C(C)=O)c1O
ED50 (Cavia porcellus [7]): 3 mg/kg
ED50 (Cavia porcellus [8]): 4 mg/kg
Kb (Cavia porcellus [9]): 631 nM

inhibition [12]: 39%
inhibition [2]: 39%
SMILES: CCCc1c(OCCCCCCCOc2cc3c(cc2C(C)=O)CCC(C(=O)O)O3)ccc(C(C)=O)c1O (centres undefined)
Inhibition (Cavia porcellus [13]): 44%
